The values below come from ChEMBL document CHEMBL5360668, “Discovery of Potent Allosteric DRP1 Inhibitors by Disrupting Protein-Protein Interaction with MiD49” (ACS Med Chem Lett, 2023).

Series [1] is described as follows: Negative allosteric modulator activity at human N-terminal His-tagged DRP1-human C-terminal GST-tagged MiD49 protein protein interaction expressed in Escherichia coli BL21 (DE3) incubated for 90 mins by AlphaLISA assay. An outline of the steps: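 AlphaLISA proximity assay. Glutathione donor and nickel chelate acceptor beads added, then 60 min at room temperature protected from light before signal read. Hits run as 11-point dose–response with TruHits counter-screen.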

The nature of series [2]: Solubility of compound in PBS at pH 7.5. Type of series: physicochemical.
Series [3] concerns A549. The experiment in a line: Inhibition of CCCP-induced mitochondrial morphology change in human A549 cells at 10 uM preincubated for 1 hr followed by CCCP stimulation for 3 hrs by Alexa Fluor 488/Hoechst 33342 staining based high-content imaging analysis. It is filed as functional, cell-based. The following applies: time 4.0 hrs. In outline:
(§1)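 A549 cells exposed to compound 1 h at 37 °C, then co-treated with CCCP (5 μM) a further 3 h at 37 °C. Cells fixed in paraformaldehyde and stained with anti-TOM20 primary and goat anti-mouse secondary. Mitochondrial morphology scored by high-content imaging with a supervised machine-learning classifier trained on control siRNA (normal), OPA1 siRNA (fragmented) and DRP1 siRNA (hypertubular) images.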

For series [4], the system named is A549. Briefly: Inhibition of CCCP-induced mitochondrial fragmentation in human A549 cells preincubated for 1 hr followed by CCCP stimulation for 3 hrs by Alexa Fluor 488/568 and Hoechst staining based high-content imaging analysis. It is filed as functional, cell-based. Conditions: time 4.0 hrs. In outline:
as §1

The subject of series [5] is A549. Briefly: Inhibition of CCCP-induced mitochondrial fragmentation in human A549 cells at 0.37 to 3.3 uM preincubated for 1 hr followed by CCCP stimulation for 3 hrs by Alexa Fluor 488/568 and Hoechst staining based high-content imaging analysis. It is filed as functional, cell-based. Conditions: dose 0.37-3.3 µM, time 4.0 hrs. In outline: as §1

Converted amounts (≈) assume the structure as drawn. The source made the active and inactive calls. The rule behind the calls is not given here.

The IC50 is the concentration that gives 50% inhibition. A high value points to lower potency. `O=C(Nc1ccc2nc(-c3ccccc3)cc(N3CC(O)C3)c2c1)C1COC1`: the IC50 in series [1] came to 290 nM.

In general, solubility refers to the concentration that dissolves in the medium under given conditions. Higher therefore signals a readily soluble substance. In the case of `Cc1ccc(-c2cc(N3CCC3)c3cc(NC(=O)C(C)C)ccc3n2)cc1`, it took 50 nM to reach half-maximal inhibition in series [1] (IC50). In addition, the solubility in series [2] was found to be 11 µM (≈ 3.95 µg/mL).

In the case of `CCNc1cc(-c2ccccc2)nc2ccc(NC(=O)C(C)C)cc12`, 4300 nM corresponded to half-maximal inhibition in series [1] (IC50).

Compound `CC(C)C(=O)Nc1ccc2nc(-c3ccccc3)cc(N3CCCC3)c2c1` had an IC50 in series [1] of 450 nM. This IC50 lies about 9.6-fold lower than the previous one.

For the compound `CC1CN(c2cc(-c3ccccc3)nc3ccc(NC(=O)C(C)C)cc23)C1`, in series [1], the IC50 was determined as 580 nM.

`CC(C)C(=O)Nc1ccc2nc(-c3ccccc3)cc(N3CCOCC3)c2c1` displayed an IC50 in series [1] of 22000 nM.

`CC(C)C(=O)Nc1ccc2nc(-c3ccccc3)cc(-n3ccnc3)c2c1` showed an IC50 in series [1] of 22000 nM.

With `O=C(Nc1ccc2nc(-c3ccccc3)cc(N3CCC3)c2c1)C1COC1`, the inhibition result in the series on A549 [3] and with A549 [5] was “Active” throughout. The inhibition entry with A549 [4] was “Dose-Dependent Effect”. Besides, in series [1], the IC50 came to 100 nM. The compound further displayed a solubility in series [2] of 281 µM (≈ 101 µg/mL).

As to `CC(C)C(=O)Nc1ccc2nc(-c3ccccc3)cc(N3CCC3)c2c1`, the IC50 in series [1] was 120 nM.

For `CC(C)C(=O)Nc1ccc2nc(-c3ccccc3)cc(-n3cccn3)c2c1`, in series [1], the IC50 was 12000 nM.

`CCOc1cc(-c2ccccc2)nc2ccc(NC(=O)C(C)C)cc12` yielded an IC50 in series [1] of 3600 nM.

In series [1], `CC(C)C(=O)Nc1ccc2nc(-c3ccccc3)cc(N(C)C)c2c1` yielded an IC50 of 11000 nM.

Compound `CC(C)C(=O)Nc1ccc2nc(-c3ccccc3)cc(N3CCCCC3)c2c1` gave a concentration for half-maximal inhibition (IC50) in series [1] of 13000 nM. The IC50 values of the last two compounds are within 1.5-fold of each other.

In turn, `CC(C)C(=O)Nc1ccc2nc(-c3ccccc3)cc(N3CCCC3=O)c2c1` displayed an IC50 in series [1] greater than 100000 nM.

In the case of `COc1ccc(-c2cc(N3CCC3)c3cc(NC(=O)C4COC4)ccc3n2)cc1`, it took 140 nM to reach half-maximal inhibition in series [1] (IC50). This lies in the sub-micromolar range.

As to `CC(C)C(=O)Nc1ccc2nc(-c3ccccc3)cc(N3CC(F)C3)c2c1`, the IC50 in series [1] came out at 290 nM. Compared with the last compound, the IC50 is about 2.1-fold higher.
